Laboratory results as given in ChEMBL document CHEMBL1671716, “Antimicrobial susceptibility patterns for recent clinical isolates of anaerobic bacteria in South Korea” (2010).

Key:
Schaalia meyeri = assay: Antimicrobial activity against Actinomyces meyeri assessed as percent resistant isolates after 48 hrs by agar dilution method in presence of 4 ug/ml beta-lactamase inhibitor Tazobactam; format: functional
In short: (§1)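 CLSI agar dilution on recent Korean clinical anaerobe isolates. Inoculum 10^5 CFU per spot by replicator. Plates incubated in an anaerobic chamber at 37°C for 48 h. For piperacillin plus tazobactam, tazobactam was held constant at 4 μg/ml. Resistance and susceptibility rates derived from MICs.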

Prevotella intermedia [1] = assay: Antimicrobial activity against Prevotella intermedia assessed as percent resistant isolates after 48 hrs by agar dilution method in presence of 4 ug/ml beta-lactamase inhibitor Tazobactam; format: functional; in short: as §1
[2] = tested on: Bifidobacterium adolescentis; assay: Antimicrobial activity against Bifidobacterium adolescentis after 48 hrs by agar dilution method in presence of 4 ug/ml beta-lactamase inhibitor Tazobactam; format: functional
In short: (§2)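 MICs by CLSI agar dilution for piperacillin combined with tazobactam, with tazobactam held constant at 4 μg/ml. Clinical anaerobe isolates inoculated at 10^5 CFU by Steers replicator. Plates kept in an anaerobic chamber at 37°C for 48 h.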

Parvimonas micra [3] = assay: Antimicrobial activity against Peptostreptococcus micros after 48 hrs by agar dilution method in presence of 4 ug/ml beta-lactamase inhibitor Tazobactam; format: functional
In short: (§3)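 CLSI agar dilution (M11-A7); inoculum 10^5 CFU applied by replicator; plates incubated anaerobically 48 h at 37°C. For piperacillin-tazobactam, tazobactam held constant at 4 μg/ml.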

[4] = tested on: Peptostreptococcus anaerobius; assay: Antimicrobial activity against Peptostreptococcus anaerobius assessed as percent susceptible isolates after 48 hrs by agar dilution method in presence of 4 ug/ml beta-lactamase inhibitor Tazobactam; format: functional; in short: as §3
Bacteroides caccae [5] = assay: Antimicrobial activity against Bacteroides caccae assessed as percent resistant isolates after 48 hrs by agar dilution method in presence of 4 ug/ml beta-lactamase inhibitor Tazobactam; format: functional; in short: as §1
[6] = tested on: Bacteroides thetaiotaomicron; assay: Antimicrobial activity against Bacteroides thetaiotaomicron assessed as percent susceptible isolates after 48 hrs by agar dilution method in presence of 4 ug/ml beta-lactamase inhibitor Tazobactam; format: functional
[7] = tested on: Parabacteroides distasonis; assay: Antimicrobial activity against Bacteroides distasonis assessed as percent susceptible isolates after 48 hrs by agar dilution method in presence of 4 ug/ml beta-lactamase inhibitor Tazobactam; format: functional
[8] = tested on: Peptoniphilus asaccharolyticus; assay: Antimicrobial activity against Peptoniphilus asaccharolyticus after 48 hrs by agar dilution method in presence of 4 ug/ml beta-lactamase inhibitor Tazobactam; format: functional; in short: as §3
Bifidobacterium sp. [9] = assay: Antimicrobial activity against Bifidobacterium sp. assessed as percent resistant isolates after 48 hrs by agar dilution method in presence of 4 ug/ml beta-lactamase inhibitor Tazobactam; format: functional; in short: as §1
Bacteroides fragilis = assay: Antimicrobial activity against Bacteroides fragilis assessed as percent susceptible isolates after 48 hrs by agar dilution method in presence of 4 ug/ml beta-lactamase inhibitor Tazobactam; format: functional
[10] = tested on: Bacteroides thetaiotaomicron; assay: Antimicrobial activity against Bacteroides thetaiotaomicron assessed as percent resistant isolates after 48 hrs by agar dilution method in presence of 4 ug/ml beta-lactamase inhibitor Tazobactam; format: functional; in short: as §1
Fusobacterium mortiferum = assay: Antimicrobial activity against Fusobacterium mortiferum after 48 hrs by agar dilution method in presence of 4 ug/ml beta-lactamase inhibitor Tazobactam; format: functional; in short: as §3
Prevotella bivia [11] = assay: Antimicrobial activity against Prevotella bivia assessed as percent susceptible isolates after 48 hrs by agar dilution method in presence of 4 ug/ml beta-lactamase inhibitor Tazobactam; format: functional; in short: as §3
Bacteroides caccae [12] = assay: Antimicrobial activity against Bacteroides caccae after 48 hrs by agar dilution method in presence of 4 ug/ml beta-lactamase inhibitor Tazobactam; format: functional; in short: as §2
Clostridioides difficile = assay: Antimicrobial activity against Clostridium difficile assessed as percent resistant isolates after 48 hrs by agar dilution method in presence of 4 ug/ml beta-lactamase inhibitor Tazobactam; format: functional; in short: as §1
Parvimonas micra [13] = assay: Antimicrobial activity against Peptostreptococcus micros assessed as percent susceptible isolates after 48 hrs by agar dilution method in presence of 4 ug/ml beta-lactamase inhibitor Tazobactam; format: functional; in short: as §3
Phocaeicola vulgatus [14] = assay: Antimicrobial activity against Bacteroides vulgatus assessed as percent susceptible isolates after 48 hrs by agar dilution method in presence of 4 ug/ml beta-lactamase inhibitor Tazobactam; format: functional
Bifidobacterium sp. [15] = assay: Antimicrobial activity against Bifidobacterium sp. after 48 hrs by agar dilution method in presence of 4 ug/ml beta-lactamase inhibitor Tazobactam; format: functional; in short: as §2
Anaerococcus prevotii [16] = assay: Antimicrobial activity against Anaerococcus prevotii after 48 hrs by agar dilution method in presence of 4 ug/ml beta-lactamase inhibitor Tazobactam; format: functional; in short: as §2
Fusobacterium varium = assay: Antimicrobial activity against Fusobacterium varium after 48 hrs by agar dilution method in presence of 4 ug/ml beta-lactamase inhibitor Tazobactam; format: functional; in short: as §3
Finegoldia magna [17] = assay: Antimicrobial activity against Finegoldia magna assessed as percent susceptible isolates after 48 hrs by agar dilution method in presence of 4 ug/ml beta-lactamase inhibitor Tazobactam; format: functional; in short: as §3
Prevotella intermedia [18] = assay: Antimicrobial activity against Prevotella intermedia assessed as percent susceptible isolates after 48 hrs by agar dilution method in presence of 4 ug/ml beta-lactamase inhibitor Tazobactam; format: functional; in short: as §3
Prevotella buccae = assay: Antimicrobial activity against Prevotella buccae assessed as percent susceptible isolates after 48 hrs by agar dilution method in presence of 4 ug/ml beta-lactamase inhibitor Tazobactam; format: functional, Segatella buccae; in short: as §3
Hoylesella oralis = assay: Antimicrobial activity against Prevotella oralis after 48 hrs by agar dilution method in presence of 4 ug/ml beta-lactamase inhibitor Tazobactam; format: functional; in short: as §3
Anaerococcus prevotii [19] = assay: Antimicrobial activity against Anaerococcus prevotii assessed as percent susceptible isolates after 48 hrs by agar dilution method in presence of 4 ug/ml beta-lactamase inhibitor Tazobactam; format: functional
Schaalia odontolytica = assay: Antimicrobial activity against Actinomyces odontolyticus assessed as percent susceptible isolates after 48 hrs by agar dilution method in presence of 4 ug/ml beta-lactamase inhibitor Tazobactam; format: functional; conditions: pooled result: one value given for 8 cell lines, strains, targets or settings
[20] = tested on: Porphyromonas asaccharolytica; assay: Antimicrobial activity against Porphyromonas asaccharolytica after 48 hrs by agar dilution method in presence of 4 ug/ml beta-lactamase inhibitor Tazobactam; format: functional; in short: as §3
Prevotella bivia [21] = assay: Antimicrobial activity against Prevotella bivia assessed as percent resistant isolates after 48 hrs by agar dilution method in presence of 4 ug/ml beta-lactamase inhibitor Tazobactam; format: functional; in short: as §1
Phocaeicola vulgatus [22] = assay: Antimicrobial activity against Bacteroides vulgatus assessed as percent resistant isolates after 48 hrs by agar dilution method in presence of 4 ug/ml beta-lactamase inhibitor Tazobactam; format: functional; in short: as §1
Eggerthella lenta = assay: Antimicrobial activity against Eubacterium lentum after 48 hrs by agar dilution method in presence of 4 ug/ml beta-lactamase inhibitor Tazobactam; format: functional; in short: as §3
Actinomyces naeslundii = assay: Antimicrobial activity against Actinomyces naeslundii after 48 hrs by agar dilution method in presence of 4 ug/ml beta-lactamase inhibitor Tazobactam; format: functional; in short: as §2
Actinomyces israelii = assay: Antimicrobial activity against Actinomyces israelii after 48 hrs by agar dilution method in presence of 4 ug/ml beta-lactamase inhibitor Tazobactam; format: functional; in short: as §2
Finegoldia magna [23] = assay: Antimicrobial activity against Finegoldia magna after 48 hrs by agar dilution method in presence of 4 ug/ml beta-lactamase inhibitor Tazobactam; format: functional; in short: as §3

SMILES: CCN1CCN(C(=O)N[C@@H](C(=O)N[C@@H]2C(=O)N3[C@@H]2SC(C)(C)[C@@H]3C(=O)O)c2ccccc2)C(=O)C1=O [PIPERACILLIN]
- Activity (Schaalia meyeri): 0%
- Activity (Prevotella intermedia [1]): 0%
- MIC50 [2]: 0.5 µg/mL
- MIC90 [2]: 8 µg/mL
- MIC50 (Parvimonas micra [3]): 0.25 µg/mL
- MIC90 (Parvimonas micra [3]): 16 µg/mL
- Activity [4]: 100%
- Activity (Bacteroides caccae [5]): 7%
- Activity [6]: 89%
- Activity [7]: 89%
- MIC50 [8]: ≤ 0.03 µg/mL
- MIC90 [8]: 0.06 µg/mL
- Activity (Bifidobacterium sp. [9]): 0%
- Activity (Bacteroides fragilis): 97%
- Activity [10]: 7%
- MIC (Fusobacterium mortiferum): 0.03 µg/mL
- Activity (Prevotella bivia [11]): 100%
- MIC50 (Bacteroides caccae [12]): 8 µg/mL
- MIC90 (Bacteroides caccae [12]): 64 µg/mL
- Activity (Clostridioides difficile): 0%
- Activity (Parvimonas micra [13]): 0%
- Activity (Phocaeicola vulgatus [14]): 89%
- MIC50 (Bifidobacterium sp. [15]): 0.5 µg/mL
- MIC90 (Bifidobacterium sp. [15]): 8 µg/mL
- MIC50 (Anaerococcus prevotii [16]): 0.125 µg/mL
- MIC90 (Anaerococcus prevotii [16]): 0.125 µg/mL
- MIC (Fusobacterium varium): 0.03 µg/mL
- Activity (Finegoldia magna [17]): 100%
- Activity (Prevotella intermedia [18]): 100%
- Activity (Prevotella buccae): 100%
- MIC50 (Hoylesella oralis): ≤ 0.03 µg/mL
- MIC90 (Hoylesella oralis): 4 µg/mL
- Activity (Anaerococcus prevotii [19]): 100%
- Activity (Schaalia odontolytica): 92%
- MIC [20]: 0.03 µg/mL
- Activity (Prevotella bivia [21]): 0%
- Activity (Phocaeicola vulgatus [22]): 7%
- MIC50 (Eggerthella lenta): 0.5 µg/mL
- MIC90 (Eggerthella lenta): 8 µg/mL
- MIC50 (Actinomyces naeslundii): 0.5 µg/mL
- MIC90 (Actinomyces naeslundii): 8 µg/mL
- MIC50 (Actinomyces israelii): 0.5 µg/mL
- MIC90 (Actinomyces israelii): 8 µg/mL
- MIC50 (Finegoldia magna [23]): 0.06 µg/mL
- MIC90 (Finegoldia magna [23]): 0.125 µg/mL
